Measurements reported in ChEMBL document CHEMBL4359877, “Identification of benzothiazinones containing an oxime functional moiety as new anti-tuberculosis agents” (Eur J Med Chem, 2019).

Tests used:
[1] = tested on: Mycobacterium tuberculosis; assay: Antimycobacterial activity against Mycobacterium tuberculosis H37Rv ATCC 27294 assessed as reduction in bacterial cell growth incubated for 7 days by microplate alamar blue assay; assay type: functional; settings: H37Rv ATCC 27294, 168 h
In short: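 MABA: H37Rv or clinical MDR isolates (resistant to INH and RFP, Beijing Chest Hospital patients) grown to late log phase in 7H9 with glycerol, Tween 80 and ADC, washed, filtered and frozen. Two-fold compound dilutions with 2 × 10⁵ CFU per well, 37 °C; Alamar blue plus Tween 80 added on day 7, fluorescence (ex 530/em 590) read after 16–24 h. MIC = lowest concentration giving ≥90% fluorescence reduction versus mean of bacterium-only controls; RIF and INH as positive controls.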

[2] = Cytotoxicity against African green monkey Vero cells assessed as reduction in cell viability; assay type: cell-based; settings: chlorocebus sabaeus
[3] = Half life in ICR mouse at 25 mg/kg, po measured upto 24 hrs by HPLC analysis; assay type: ADME, organism-based; settings: in vivo
In short: (§1)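 Female SPF ICR mice, 18–22 g, fasted overnight, 3 per group; single oral dose 25 mg/kg as suspension in 0.5% CMC. Jugular vein blood drawn at 0.25, 0.5, 1, 2, 4, 6, 8 and 24 h; serum deproteinised with acetonitrile, dried, redissolved and quantified by HPLC. AUC, t1/2, Cmax and Tmax taken directly from concentration–time data.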

[4] = Tmax in ICR mouse at 25 mg/kg, po measured upto 24 hrs by HPLC analysis; assay type: ADME, organism-based; settings: in vivo; in short: as §1
[5] = Cmax in ICR mouse at 25 mg/kg, po measured upto 24 hrs by HPLC analysis; assay type: ADME, organism-based; design: dose 25 mg/kg, route oral; settings: in vivo; in short: as §1
[6] = AUC (0 to infinity) in ICR mouse at 25 mg/kg, po measured upto 24 hrs by HPLC analysis; assay type: ADME, organism-based; design: dose 25 mg/kg, time infinity, route oral; settings: in vivo; in short: as §1
[7] = MRT in ICR mouse at 25 mg/kg, po measured upto 24 hrs by HPLC analysis; assay type: ADME, organism-based; settings: in vivo; in short: as §1
[8] = tested on: Mycobacterium tuberculosis; assay: Antituberculosis activity against Mycobacterium tuberculosis H37Rv infected in BALB/C mouse assessed as colony forming unit in lungs at 25 mg/kg, po administered once daily via gavage for 5 days per week for 3 weeks starting from 10 days post-infection (reference value: 6.44 +/- 0.34); assay type: functional
[9] = tested on: Mycobacterium tuberculosis; assay: Antimycobacterial activity against Mycobacterium tuberculosis H37Rv assessed as reduction in bacterial cell growth at 32 ug/ml by Low-oxygen recovery assay; assay type: functional
[10] = tested on: Mycobacterium tuberculosis; assay: Antimycobacterial activity against Mycobacterium tuberculosis H37Rv assessed as reduction in bacterial cell growth by Low-oxygen recovery assay; assay type: functional
Cytochrome P450 1A2 = molecular target: T1, Cytochrome P450 1A2 (Homo sapiens, UniProt P05177); assay: (§2) Inhibition of CYP1A2 (unknown origin); assay type: ADME
T1 sequence (P05177 whole entry): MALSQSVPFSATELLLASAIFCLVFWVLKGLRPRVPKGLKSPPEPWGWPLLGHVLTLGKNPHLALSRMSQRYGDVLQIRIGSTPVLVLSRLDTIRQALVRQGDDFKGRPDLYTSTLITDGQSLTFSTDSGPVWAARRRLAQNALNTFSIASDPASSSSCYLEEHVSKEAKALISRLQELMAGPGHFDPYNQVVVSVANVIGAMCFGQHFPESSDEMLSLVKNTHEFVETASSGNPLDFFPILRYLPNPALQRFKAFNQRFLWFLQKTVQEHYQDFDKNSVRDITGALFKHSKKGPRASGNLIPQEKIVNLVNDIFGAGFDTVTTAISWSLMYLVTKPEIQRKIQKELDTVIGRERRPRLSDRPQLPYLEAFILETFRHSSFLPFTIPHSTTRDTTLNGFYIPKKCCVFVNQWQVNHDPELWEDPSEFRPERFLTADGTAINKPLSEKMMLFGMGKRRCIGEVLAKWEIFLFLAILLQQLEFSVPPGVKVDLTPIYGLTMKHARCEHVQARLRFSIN

Cytochrome P450 2D6 = Cytochrome P450 2D6 (Homo sapiens, UniProt P10635); assay: (§3) Inhibition of CYP2D6 (unknown origin); assay type: ADME
Chain of Cytochrome P450 2D6 (P10635 whole entry): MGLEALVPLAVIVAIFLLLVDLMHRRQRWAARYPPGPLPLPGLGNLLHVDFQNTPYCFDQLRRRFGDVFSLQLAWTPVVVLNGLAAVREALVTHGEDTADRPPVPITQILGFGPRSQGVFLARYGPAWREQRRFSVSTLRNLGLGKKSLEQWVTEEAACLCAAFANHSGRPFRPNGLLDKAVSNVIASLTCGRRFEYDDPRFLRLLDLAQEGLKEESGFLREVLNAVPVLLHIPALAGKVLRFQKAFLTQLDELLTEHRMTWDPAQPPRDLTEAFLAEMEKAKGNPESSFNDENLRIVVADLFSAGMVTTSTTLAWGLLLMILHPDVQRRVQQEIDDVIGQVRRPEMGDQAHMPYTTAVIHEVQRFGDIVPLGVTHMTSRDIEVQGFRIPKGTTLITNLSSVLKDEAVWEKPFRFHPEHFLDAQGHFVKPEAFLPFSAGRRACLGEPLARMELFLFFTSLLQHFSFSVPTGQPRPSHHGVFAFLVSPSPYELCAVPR

Cytochrome P450 3A4 = Cytochrome P450 3A4 (Homo sapiens, UniProt P08684); assay: (§4) Inhibition of CYP3A4 (unknown origin); assay type: ADME
Chain of Cytochrome P450 3A4 (P08684 whole entry): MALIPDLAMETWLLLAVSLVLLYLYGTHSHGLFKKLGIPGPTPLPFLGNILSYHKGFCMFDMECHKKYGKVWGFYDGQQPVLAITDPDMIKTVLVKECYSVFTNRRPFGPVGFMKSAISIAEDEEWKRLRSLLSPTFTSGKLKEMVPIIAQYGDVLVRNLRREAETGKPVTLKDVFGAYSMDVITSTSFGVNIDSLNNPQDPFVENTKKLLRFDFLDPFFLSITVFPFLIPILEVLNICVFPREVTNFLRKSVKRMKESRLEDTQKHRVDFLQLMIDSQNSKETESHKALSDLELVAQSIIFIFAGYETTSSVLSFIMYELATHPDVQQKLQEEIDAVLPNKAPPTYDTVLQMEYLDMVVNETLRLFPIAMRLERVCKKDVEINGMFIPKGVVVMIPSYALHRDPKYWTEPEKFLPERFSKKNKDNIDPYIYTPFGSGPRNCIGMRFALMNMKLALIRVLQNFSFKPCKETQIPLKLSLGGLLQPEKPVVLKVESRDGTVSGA

Cytochrome P450 2C9 = Cytochrome P450 2C9 (Homo sapiens, UniProt P11712); assay: (§5) Inhibition of CYP2C9 (unknown origin); assay type: ADME
Chain of Cytochrome P450 2C9 (P11712 whole entry): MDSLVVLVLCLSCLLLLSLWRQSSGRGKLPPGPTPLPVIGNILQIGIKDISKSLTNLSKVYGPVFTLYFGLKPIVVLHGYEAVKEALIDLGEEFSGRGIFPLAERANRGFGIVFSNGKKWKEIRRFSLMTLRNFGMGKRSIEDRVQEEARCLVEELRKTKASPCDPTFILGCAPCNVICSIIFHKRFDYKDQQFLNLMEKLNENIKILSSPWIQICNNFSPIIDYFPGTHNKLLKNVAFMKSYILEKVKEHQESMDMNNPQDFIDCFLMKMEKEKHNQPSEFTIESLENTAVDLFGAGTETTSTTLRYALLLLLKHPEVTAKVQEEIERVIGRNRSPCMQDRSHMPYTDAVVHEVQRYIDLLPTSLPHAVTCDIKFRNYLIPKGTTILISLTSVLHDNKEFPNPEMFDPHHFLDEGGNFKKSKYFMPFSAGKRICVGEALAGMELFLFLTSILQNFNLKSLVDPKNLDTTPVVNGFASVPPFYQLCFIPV

Cytochrome P450 2C19 = Cytochrome P450 2C19 (Homo sapiens, UniProt P33261); assay: Inhibition of CYP2C19 (unknown origin); assay type: ADME
Chain of Cytochrome P450 2C19 (P33261 whole entry): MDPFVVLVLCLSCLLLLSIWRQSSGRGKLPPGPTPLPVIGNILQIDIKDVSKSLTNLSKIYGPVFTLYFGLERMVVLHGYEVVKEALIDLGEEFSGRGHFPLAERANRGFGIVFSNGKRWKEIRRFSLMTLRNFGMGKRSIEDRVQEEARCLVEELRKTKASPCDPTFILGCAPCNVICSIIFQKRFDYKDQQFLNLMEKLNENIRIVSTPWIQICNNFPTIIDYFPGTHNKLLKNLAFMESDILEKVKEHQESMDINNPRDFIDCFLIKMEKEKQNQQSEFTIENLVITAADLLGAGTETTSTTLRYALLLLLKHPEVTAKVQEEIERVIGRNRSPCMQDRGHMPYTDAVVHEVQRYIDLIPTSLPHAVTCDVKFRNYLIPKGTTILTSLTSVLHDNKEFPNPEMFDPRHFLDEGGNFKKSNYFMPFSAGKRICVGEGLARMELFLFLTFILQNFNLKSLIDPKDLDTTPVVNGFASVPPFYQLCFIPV

[11] = molecular target: Voltage-gated inwardly rectifying potassium channel KCNH2 (Homo sapiens, UniProt Q12809); assay: Inhibition of human ERG transfected in HEK293 cells by whole-cell patch clamp method; assay type: cell-based
Chain of Voltage-gated inwardly rectifying potassium channel KCNH2 (Q12809 whole entry): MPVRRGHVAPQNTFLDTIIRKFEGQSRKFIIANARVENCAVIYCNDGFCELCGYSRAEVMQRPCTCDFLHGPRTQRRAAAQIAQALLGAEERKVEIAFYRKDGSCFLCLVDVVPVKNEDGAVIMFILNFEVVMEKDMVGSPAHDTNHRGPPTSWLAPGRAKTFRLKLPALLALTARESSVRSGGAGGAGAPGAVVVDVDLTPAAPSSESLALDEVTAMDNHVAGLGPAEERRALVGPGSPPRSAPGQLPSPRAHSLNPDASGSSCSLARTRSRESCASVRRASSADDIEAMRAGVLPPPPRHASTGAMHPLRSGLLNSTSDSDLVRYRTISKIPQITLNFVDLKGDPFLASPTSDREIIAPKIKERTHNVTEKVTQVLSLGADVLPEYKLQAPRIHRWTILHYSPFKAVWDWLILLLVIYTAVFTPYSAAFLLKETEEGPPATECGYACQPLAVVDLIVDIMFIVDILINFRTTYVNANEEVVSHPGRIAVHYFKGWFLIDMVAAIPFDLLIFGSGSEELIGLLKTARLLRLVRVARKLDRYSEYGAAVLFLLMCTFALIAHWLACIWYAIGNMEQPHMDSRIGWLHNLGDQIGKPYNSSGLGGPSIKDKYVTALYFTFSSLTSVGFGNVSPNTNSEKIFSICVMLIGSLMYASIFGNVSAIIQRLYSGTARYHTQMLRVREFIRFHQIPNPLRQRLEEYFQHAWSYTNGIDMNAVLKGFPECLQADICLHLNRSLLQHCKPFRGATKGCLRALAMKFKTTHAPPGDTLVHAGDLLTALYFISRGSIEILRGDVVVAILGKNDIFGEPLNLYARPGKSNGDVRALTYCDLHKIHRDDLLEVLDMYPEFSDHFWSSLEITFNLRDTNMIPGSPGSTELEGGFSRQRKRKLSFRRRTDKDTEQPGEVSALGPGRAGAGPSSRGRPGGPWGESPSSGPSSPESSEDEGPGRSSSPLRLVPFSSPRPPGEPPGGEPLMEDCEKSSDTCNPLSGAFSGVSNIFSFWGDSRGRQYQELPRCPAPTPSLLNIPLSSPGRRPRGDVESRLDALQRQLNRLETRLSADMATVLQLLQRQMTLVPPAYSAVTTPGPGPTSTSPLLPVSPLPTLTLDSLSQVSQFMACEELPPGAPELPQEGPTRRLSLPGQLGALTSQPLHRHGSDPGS

[12] = Mutagenicity in Salmonella typhimurium TA100 in absence of S9 fraction by mini-Ames test; assay type: toxicity; settings: salmonella enterica subsp. enterica serovar typhimurium
[13] = Mutagenicity in Salmonella typhimurium TA102 in absence of S9 fraction by mini-Ames test; assay type: toxicity; settings: salmonella enterica subsp. enterica serovar typhimurium
[14] = Mutagenicity in Salmonella typhimurium TA100 in presence of S9 fraction by mini-Ames test; assay type: toxicity, subcellular; settings: salmonella enterica subsp. enterica serovar typhimurium
[15] = Mutagenicity in Salmonella typhimurium TA102 in presence of S9 fraction by mini-Ames test; assay type: toxicity, subcellular; settings: salmonella enterica subsp. enterica serovar typhimurium
[16] = Acute toxicity in Sprague-Dawley rat assessed as death at 2 g/kg, po measured continuously for first 4 hrs followed by every 1 hr for next 24 hrs and subsequent 8 hrs interval for 7 days; assay type: organism-based; settings: in vivo, 2000 mg/kg
In short: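 SD rats, 180–220 g, randomised, ten per group, food withheld overnight. Single oral dose of 2 g/kg suspended in 5% CMC; controls given vehicle only. Watched continuously for 4 h, hourly for the next 24 h, then every 8 h through day 7 for deaths or changes. Read-out is survivors/total at 7 days.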

[17] = Half life in Sprague-Dawley rat at 2.5 mg/kg, iv measured upto 24 hrs by HPLC analysis; assay type: ADME, organism-based; settings: in vivo
In short: (§6)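 SD rats, 180–220 g; single intravenous dose 2.5 mg/kg or oral doses of 25, 50 or 200 mg/kg, n = 6, half of each sex. Serum sampling, acetonitrile deproteinisation and HPLC quantification followed the mouse procedure. Parameters derived from concentration–time data; F% obtained from the oral and IV exposures.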

[18] = Cmax in Sprague-Dawley rat at 2.5 mg/kg, iv measured upto 24 hrs by HPLC analysis; assay type: ADME, organism-based; design: dose 2.5 mg/kg, route intravenous; settings: in vivo; in short: as §6
[19] = AUC (0 to infinity) in Sprague-Dawley rat at 2.5 mg/kg, iv by HPLC analysis; assay type: ADME, organism-based; design: dose 2.5 mg/kg, route intravenous, time infinity; settings: in vivo; in short: as §6
[20] = Half life in Sprague-Dawley rat at 25 mg/kg, po measured upto 24 hrs by HPLC analysis; assay type: ADME, organism-based; settings: in vivo; in short: as §6
[21] = Half life in Sprague-Dawley rat at 50 mg/kg, po measured upto 24 hrs by HPLC analysis; assay type: ADME, organism-based; settings: in vivo; in short: as §6
[22] = Half life in Sprague-Dawley rat at 200 mg/kg, po measured upto 24 hrs by HPLC analysis; assay type: ADME, organism-based; settings: in vivo; in short: as §6
[23] = Tmax in Sprague-Dawley rat at 25 mg/kg, po measured upto 24 hrs by HPLC analysis; assay type: ADME, organism-based; settings: in vivo; in short: as §6
[24] = Tmax in Sprague-Dawley rat at 50 mg/kg, po measured upto 24 hrs by HPLC analysis; assay type: ADME, organism-based; settings: in vivo; in short: as §6
[25] = Tmax in Sprague-Dawley rat at 200 mg/kg, po measured upto 24 hrs by HPLC analysis; assay type: ADME, organism-based; settings: in vivo; in short: as §6
[26] = Cmax in Sprague-Dawley rat at 25 mg/kg, po measured upto 24 hrs by HPLC analysis; assay type: ADME, organism-based; design: dose 25 mg/kg, route oral; settings: in vivo; in short: as §6
[27] = Cmax in Sprague-Dawley rat at 50 mg/kg, po measured upto 24 hrs by HPLC analysis; assay type: ADME, organism-based; design: dose 50 mg/kg, route oral; settings: in vivo; in short: as §6
[28] = Cmax in Sprague-Dawley rat at 200 mg/kg, po measured upto 24 hrs by HPLC analysis; assay type: ADME, organism-based; design: dose 200 mg/kg, route oral; settings: in vivo; in short: as §6
[29] = AUC (0 to infinity) in Sprague-Dawley rat at 25 mg/kg, po by HPLC analysis; assay type: ADME, organism-based; design: dose 25 mg/kg, route oral, time infinity; settings: in vivo; in short: as §6
[30] = AUC (0 to infinity) in Sprague-Dawley rat at 50 mg/kg, po by HPLC analysis; assay type: ADME, organism-based; design: dose 50 mg/kg, time infinity, route oral; settings: in vivo; in short: as §6
[31] = AUC (0 to infinity) in Sprague-Dawley rat at 200 mg/kg, po by HPLC analysis; assay type: ADME, organism-based; design: dose 200 mg/kg, route oral, time infinity; settings: in vivo; in short: as §6
[32] = Oral bioavailability in Sprague-Dawley rat at 25 mg/kg measured upto 24 hrs by HPLC analysis; assay type: ADME, organism-based; settings: in vivo; in short: as §6
[33] = Oral bioavailability in Sprague-Dawley rat at 50 mg/kg measured upto 24 hrs by HPLC analysis; assay type: ADME, organism-based; settings: in vivo; in short: as §6
[34] = Oral bioavailability in Sprague-Dawley rat at 200 mg/kg measured upto 24 hrs by HPLC analysis; assay type: ADME, organism-based; settings: in vivo; in short: as §6
CYP1A2 = molecular target: T2, CYP1A2 (Homo sapiens, UniProt P05177); assay: as §2; assay type: ADME
T2 sequence (P05177 whole entry): T1 sequence (P05177 whole entry)

CYP2D6 = CYP2D6 (Homo sapiens, UniProt P10635); assay: as §3; assay type: ADME
Chain of CYP2D6 (P10635 whole entry): as the sequence (P10635 whole entry) above

CYP3A4 = CYP3A4 (Homo sapiens, UniProt P08684); assay: as §4; assay type: ADME
Chain of CYP3A4 (P08684 whole entry): as the sequence (P08684 whole entry) above

CYP2C9 = CYP2C9 (Homo sapiens, UniProt P11712); assay: as §5; assay type: ADME
Chain of CYP2C9 (P11712 whole entry): as the sequence (P11712 whole entry) above

[35] = tested on: Mycobacterium tuberculosis; assay: Antituberculosis activity against Mycobacterium tuberculosis H37Rv infected in BALB/C mouse assessed as reduction in log10CFU in lungs at 25 mg/kg, po administered once daily for 5 days per week for a total of 3 weeks started on day 10 post-infection; assay type: functional

SMILES | MIC90 [1] | CC50 [2] | half-life [3] | Tmax [4] | Cmax [5] | AUC(0-inf) [6] | MRT [7] | Activity [8] | inhibition at 32 µg/mL [9] | MIC [10] | IC50 (Cytochrome P450 2C19) | Activity [12] | Activity [13] | Activity [14] | Activity [15] | Activity [16] | half-life [17] | Cmax [18] | AUC(0-inf) [19] | half-life [20] | further results
O=c1nc(N2CCN(CC3CCCCC3)CC2)sc2c([N+](=O)[O-])cc(C(F)(F)F)cc12 [MACOZINONE] | < 0.016 µg/mL | > 64 µg/mL | 2.78 h | 0.25 h | 912 ng/mL | 1660 ng·h/mL | 3.17 h | 2.65 log10CFU | 78% | > 32 µg/mL | 3.77 µM | Non-Toxic | Non-Toxic | Non-Toxic | Non-Toxic | Non-Toxic | 1.64 h | 1440 ng/mL | 1540 ng·h/mL | 4.23 h | IC50 (Cytochrome P450 1A2): > 10 µM; IC50 (Cytochrome P450 2D6): > 10 µM; IC50 (Cytochrome P450 3A4): > 10 µM; IC50 (Cytochrome P450 2C9): > 10 µM; IC50 [11]: 102 µM; half-life [21]: 4.86 h; half-life [22]: 5.76 h; Tmax [23]: 0.91 h; Tmax [24]: 1.33 h; Tmax [25]: 2.5 h; Cmax [26]: 463 ng/mL; Cmax [27]: 694 ng/mL; Cmax [28]: 804 ng/mL; AUC(0-inf) [29]: 1600 ng·h/mL; AUC(0-inf) [30]: 3120 ng·h/mL; AUC(0-inf) [31]: 4720 ng·h/mL; bioavailability [32]: 10.7%; bioavailability [33]: 10.2%; bioavailability [34]: 3.82%
CON=C1CCC(CN2CCN(c3nc(=O)c4cc(C(F)(F)F)cc([N+](=O)[O-])c4s3)CC2)CC1 (stereo not drawn) | < 0.016 µg/mL | > 64 µg/mL | 1.65 h | 0.25 h | 8570 ng/mL | 27500 ng·h/mL | 2.46 h | 2.4 log10CFU | 86% | > 32 µg/mL | 7.8 µM | Non-Toxic | Non-Toxic | Non-Toxic | Non-Toxic | Non-Toxic | 1.77 h | 2590 ng/mL | 5720 ng·h/mL | 3.2 h | IC50 (CYP1A2): > 10 µM; IC50 (CYP2D6): > 10 µM; IC50 (CYP3A4): > 10 µM; IC50 (CYP2C9): > 10 µM; half-life [21]: 4.13 h; half-life [22]: 6.73 h; Tmax [23]: 1.25 h; Tmax [24]: 1.67 h; Tmax [25]: 2.83 h; Cmax [26]: 6230 ng/mL; Cmax [27]: 10100 ng/mL; Cmax [28]: 18200 ng/mL; AUC(0-inf) [29]: 26800 ng·h/mL; AUC(0-inf) [30]: 45900 ng·h/mL; AUC(0-inf) [31]: 128000 ng·h/mL; bioavailability [32]: 46.1%; bioavailability [33]: 40.4%; bioavailability [34]: 30.3%; Activity [35]: 4.04 log10CFU
